Activity calls are given as the source filed them.
Assays:
[1] = target: T1, Tryptase beta-1 (Homo sapiens, UniProt Q15661); assay: In vitro inhibition of human Tryptase beta.
Target sequence in this assay (Q15661 whole entry): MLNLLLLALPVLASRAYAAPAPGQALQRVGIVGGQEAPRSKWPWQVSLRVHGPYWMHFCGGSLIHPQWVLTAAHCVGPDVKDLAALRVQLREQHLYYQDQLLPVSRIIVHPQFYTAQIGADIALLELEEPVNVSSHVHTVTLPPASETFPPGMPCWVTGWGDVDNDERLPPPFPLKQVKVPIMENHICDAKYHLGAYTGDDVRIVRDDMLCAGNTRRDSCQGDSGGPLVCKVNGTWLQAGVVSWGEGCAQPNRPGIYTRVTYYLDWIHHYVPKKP

[2] = Ratio of Ki value kallikrein to that of Ki value of tryptase
[3] = Ratio of Ki value plasmin to that of Ki value of tryptase
[4] = target: Thrombin & trypsin (Homo sapiens) (UniProt P00734+P07477+P07478+P35030); assay: Ratio of Ki value thrombin to that of Ki value of tryptase; format: protein assay
[5] = system: Cationic trypsin (Bos taurus); assay: Ratio of Ki value of bovine trypsin to that of Ki value of tryptase
[6] = target: T1, Tryptase beta-1; assay: Inhibitory activity of compound was determined against human Tryptase beta
Target sequence in this assay (Q15661 whole entry): as above

[7] = target: T1, Tryptase beta-1; assay: Inhibitory activity of compound was determined against human Tryptase beta; NA= not active (<10% inhibition at 100 uM)
Method in brief: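 β-Tryptase chromogenic assay, with absorbance read at 405 nm at 37 °C for 30 min after enzyme addition. […] Percent inhibition came from initial slopes versus the no-inhibitor control, fitted with a four-parameter logistic model.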
Target sequence in this assay (Q15661 31-275 limits assumed): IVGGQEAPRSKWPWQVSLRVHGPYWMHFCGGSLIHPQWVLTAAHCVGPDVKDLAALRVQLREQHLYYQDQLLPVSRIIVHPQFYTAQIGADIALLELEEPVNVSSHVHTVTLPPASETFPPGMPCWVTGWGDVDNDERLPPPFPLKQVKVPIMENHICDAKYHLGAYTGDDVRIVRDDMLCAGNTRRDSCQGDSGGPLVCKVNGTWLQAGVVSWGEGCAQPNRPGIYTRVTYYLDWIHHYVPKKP

[8] = system: Cationic trypsin (Bos taurus); assay: Beta-Trypsin inhibitory activity of compound was determined; NA= not active (<10% inhibition at 100 uM)

Row | Compound | Ki [1] [nM] | other results
1 | CC(=O)N1CC[C@H]1C(=O)N[C@@H](CCCN=C(N)N)C(=O)c1nc2ccccc2s1 | 20 | –
2 | CC(=O)N[C@@H](CC(C)C)C(=O)N[C@@H](CCCN=C(N)N)C(=O)c1nc2ccccc2s1 | 41 | –
3 | CC(=O)N1C[C@H](O)C[C@H]1C(=O)NC(CCCN=C(N)N)C(=O)c1nccs1 (some centres undefined) | 180 | –
4 | N=C(N)NCCC[C@H](NC(=O)c1ccc2ccccc2c1O)C(=O)N1CCCC1C(N)=O (some centres undefined) | 330 | Selectivity [2]: > 3000; Selectivity [3]: > 3000; Selectivity [4]: 1.3; Selectivity [5]: 0.5
5 | CN[C@H](Cc1ccccc1)C(=O)N1CCC[C@H]1C(=O)N[C@@H](CCCN=C(N)N)C(=O)c1nc2ccccc2s1 | 6.5 | –
6 | N=C(N)c1ccc2nc(Cc3nc4ccc(C(=N)N)cc4[nH]3)[nH]c2c1 | 140 | –
7 | N=C(N)NCCCC(NC(=O)C1CCCC1)C(=O)c1nc2ccccc2s1 (centres undefined) | 88 | –
8 | CC(=O)N1CCC[C@@H]1C(=O)N[C@@H](CCCN=C(N)N)C(=O)c1nc2ccccc2s1 | 14000 | IC50 [6]: 2 nM
9 | N=C(N)NCCCCC(=O)c1nc2ccccc2s1 | – | NA [7]: inactive; NA [8]: inactive
10 | CC(=O)N1C[C@H](O)C[C@H]1C(=O)NC(CCCN)C(=O)c1nc2ccccc2s1 (some centres undefined) | 90 | –
11 | CC(=O)N1CCC[C@H]1C(=O)N[C@@H](CCCN=C(N)N)C(=O)c1nc2ccccc2s1 | 19 | –
12 | CC(=O)N1C[C@H](O)C[C@H]1C(=O)N[C@@H](CCCNC(=N)N)C(=O)c1nc2ccccc2s1 (stereo in doubt; (2R) 6) | 380 | –
13 | CC(=O)N1C[C@H](O)C[C@H]1C(=O)N[C@@H](CCCNC(=N)N)C(=O)c1nc2ccccc2s1 | 22 | –
14 | CC(=O)N1C[C@H](O)C[C@H]1C(=O)N[C@@H](CCCNC(=N)N)C(=O)c1nc2ccccc2s1 (stereo in doubt; (2S) 6) | 10 | –
15 | COS(=O)(=O)N1CCC[C@H]1C(=O)N[C@@H](CCCN=C(N)N)C(=O)c1nc2ccccc2s1 | 33 | –
16 | CCCC(NC(=O)[C@@H]1C[C@@H](O)CN1C(C)=O)C(=O)c1nc2ccccc2s1 (some centres undefined) | – | NA [7]: inactive; NA [8]: inactive
17 | CC(=O)N1CC(=O)C[C@H]1C(=O)N[C@@H](CCCN=C(N)N)C(=O)c1nc2ccccc2s1 | 73 | –
18 | CC(=O)NCC(=O)N[C@@H](CCCN=C(N)N)C(=O)c1nc2ccccc2s1 | 470 | –
19 | CC(=O)N1CC=C[C@H]1C(=O)N[C@@H](CCCN=C(N)N)C(=O)c1nc2ccccc2s1 | 38 | –
20 | CC(=O)N1CCC[C@H]1C(=O)NC(CCCN=C(N)N)C(O)c1nc2ccccc2s1 (some centres undefined) | – | NA [7]: inactive; NA [8]: inactive
21 | N=C(N)NCCC[C@H](NC(=O)[C@@H]1CCCN1Cc1ccccc1)C(=O)c1nc2ccccc2s1 | 250 | –
